Measured values taken from ChEMBL document CHEMBL1142890, “Structure-antibacterial activity of arylcarbonyl- and arylsulfonyl-piperazine 5-triazolylmethyl oxazolidinones” (2007).
≈ marks a conversion by molar mass, not a printed value.

Columns and labels:
Staphylococcus [1] = experiment: Antimicrobial activity against methicillin-resistant coagulase-negative Staphylococcus by agar dilution method; format: functional
Outline: (§1)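 Agar dilution per CLSI on Mueller-Hinton agar, test agents at 0.12 to 8 µg/ml; test compounds dissolved in 20% water in DMSO, linezolid in 40% water in ethanol, vancomycin in water. Clinical isolates inoculated at final 10^7 CFU/ml, incubated 35 °C for 18 h. MIC = lowest concentration completely inhibiting growth; reported as range across isolates.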

Escherichia coli = experiment: Antimicrobial activity against Escherichia coli ATCC 25922; format: functional
Staphylococcus [2] = experiment: Antimicrobial activity against methicillin-susceptible coagulase-negative staphylococcus by agar dilution method; format: functional; outline: as §1
Haemophilus influenzae = experiment: Antimicrobial activity against Haemophilus influenzae; format: functional
Enterococcus [3] = experiment: Antimicrobial activity against vancomycin-sensitive Enterococcus by agar dilution method; format: functional; outline: as §1
Staphylococcus aureus [4] = experiment: Antimicrobial activity against methicillin-susceptible Staphylococcus aureus by agar dilution method; format: functional; outline: as §1
Streptococcus pneumoniae = experiment: Antimicrobial activity against Streptococcus pneumoniae by agar dilution method; format: functional
Outline: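 Agar dilution per CLSI on Mueller–Hinton agar holding drug dilutions from 0.12 to 8 µg/ml. Staphylococci and enterococci tested on plain MH agar, S. pneumoniae on MH agar with 5% sheep blood. Test compounds dissolved in 20% water in DMSO. Inoculum 10⁷ CFU/ml, incubated 35 °C for 18 h. MIC was the lowest concentration giving complete growth inhibition.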

Moraxella catarrhalis = experiment: Antimicrobial activity against Moraxella catarrhalis; format: functional
Enterococcus [5] = experiment: Antimicrobial activity against vancomycin-resistant Enterococcus by agar dilution method; format: functional; outline: as §1
Staphylococcus aureus [6] = experiment: Antimicrobial activity against methicillin-resistant Staphylococcus aureus by agar dilution method; format: functional; outline: as §1
Staphylococcus aureus [7] = experiment: Antimicrobial activity against Staphylococcus aureus ATCC 25923 by agar dilution method
Staphylococcus aureus [8] = experiment: Antimicrobial activity against Staphylococcus aureus ATCC 25922 in presence of 50% human plasma […]; format: functional; settings: ATCC 25923, Plasma, in the assay text read “ATCC 25923” for “ATCC 25922”
Outline: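 S. aureus ATCC 25923 tested in Mueller–Hinton broth supplemented with 50% human plasma. Test compounds dissolved in 20% water in DMSO. Inoculum 10⁷ CFU/ml, incubated 35 °C for 18 h. MIC was the lowest concentration completely inhibiting growth.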

Compound	MIC (Staphylococcus [1]) [µg/mL]	MIC (Escherichia coli) [µg/mL]	MIC (Staphylococcus [2]) [µg/mL]	MIC (Haemophilus influenzae) [µg/mL]	MIC (Enterococcus [3]) [µg/mL]	MIC (Staphylococcus aureus [4]) [µg/mL]	MIC (Streptococcus pneumoniae) [µg/mL]	MIC (Moraxella catarrhalis) [µg/mL]	MIC (Enterococcus [5]) [µg/mL]	MIC (Staphylococcus aureus [6]) [µg/mL]	MIC (Staphylococcus aureus [7]) [µg/mL]	MIC (Staphylococcus aureus [8]) [µg/mL]
O=C(c1cccnc1)N1CCN(c2ccc(N3C[C@H](Cn4ccnn4)OC3=O)cc2F)CC1	0.5 (≈ 1.11 µM)	≥ 8	0.5 (≈ 1.11 µM)	≥ 8	1 (≈ 2.22 µM)	0.5 (≈ 1.11 µM)	0.5 (≈ 1.11 µM)	≥ 8	0.5 (≈ 1.11 µM)	0.5 (≈ 1.11 µM)	1 (≈ 2.22 µM)	4
O=C(c1ccncc1)N1CCN(c2ccc(N3C[C@H](Cn4ccnn4)OC3=O)cc2F)CC1	0.5 (≈ 1.11 µM)	≥ 8	0.25 (≈ 0.554 µM)	≥ 8	1 (≈ 2.22 µM)	0.5 (≈ 1.11 µM)	1 (≈ 2.22 µM)	≥ 8	0.5 (≈ 1.11 µM)	0.5 (≈ 1.11 µM)	1 (≈ 2.22 µM)	8
O=C(c1cccnc1Cl)N1CCN(c2ccc(N3C[C@H](Cn4ccnn4)OC3=O)cc2F)CC1	0.5 (≈ 1.03 µM)	≥ 8	0.5 (≈ 1.03 µM)	≥ 8	1 (≈ 2.06 µM)	0.5 (≈ 1.03 µM)	1 (≈ 2.06 µM)	≥ 8	1 (≈ 2.06 µM)	0.5 (≈ 1.03 µM)	2 (≈ 4.12 µM)	4
O=C(c1cccs1)N1CCN(c2ccc(N3C[C@H](Cn4ccnn4)OC3=O)cc2F)CC1	0.25 (≈ 0.548 µM)	≥ 8	0.25 (≈ 0.548 µM)	≥ 8	0.5 (≈ 1.1 µM)	0.5 (≈ 1.1 µM)	0.25 (≈ 0.548 µM)	≥ 8	0.5 (≈ 1.1 µM)	0.5 (≈ 1.1 µM)	0.5 (≈ 1.1 µM)	4
O=C(C(=O)N1CCN(c2ccc(N3C[C@H](Cn4ccnn4)OC3=O)cc2F)CC1)c1cccs1	0.25 (≈ 0.516 µM)	≥ 8	0.25 (≈ 0.516 µM)	≥ 8	0.5 (≈ 1.03 µM)	0.25 (≈ 0.516 µM)	0.25 (≈ 0.516 µM)	≥ 8	0.25 (≈ 0.516 µM)	0.25 (≈ 0.516 µM)	0.5 (≈ 1.03 µM)	2
O=C1O[C@@H](Cn2ccnn2)CN1c1ccc(N2CCOCC2)c(F)c1	0.5 (≈ 1.44 µM)	≥ 8	0.5 (≈ 1.44 µM)	≥ 8	0.5 (≈ 1.44 µM)	0.5 (≈ 1.44 µM)	0.5 (≈ 1.44 µM)	≥ 8	1 (≈ 2.88 µM)	0.5 (≈ 1.44 µM)	1 (≈ 2.88 µM)	1
Cc1cccc(S(=O)(=O)N2CCN(c3ccc(N4C[C@H](Cn5ccnn5)OC4=O)cc3F)CC2)c1	2 (≈ 4 µM)	≥ 8	2 (≈ 4 µM)	≥ 8	> 8	4 (≈ 7.99 µM)	2 (≈ 4 µM)	≥ 8	–	2 (≈ 4 µM)	> 8	> 8
Cc1ccc(S(=O)(=O)N2CCN(c3ccc(N4C[C@H](Cn5ccnn5)OC4=O)cc3F)CC2)cc1	–	≥ 8	> 8	≥ 8	> 8	> 8	2 (≈ 4 µM)	≥ 8	–	–	> 8	> 8
O=C(c1ccccc1)N1CCN(c2ccc(N3C[C@H](Cn4ccnn4)OC3=O)cc2F)CC1	0.25 (≈ 0.555 µM)	≥ 8	0.25 (≈ 0.555 µM)	≥ 8	0.25 (≈ 0.555 µM)	0.25 (≈ 0.555 µM)	1 (≈ 2.22 µM)	≥ 8	0.25 (≈ 0.555 µM)	0.25 (≈ 0.555 µM)	1 (≈ 2.22 µM)	1
O=C(c1ccccc1[N+](=O)[O-])N1CCN(c2ccc(N3C[C@H](Cn4ccnn4)OC3=O)cc2F)CC1	1 (≈ 2.02 µM)	≥ 8	1 (≈ 2.02 µM)	≥ 8	2 (≈ 4.04 µM)	1 (≈ 2.02 µM)	0.5 (≈ 1.01 µM)	≥ 8	1 (≈ 2.02 µM)	0.5 (≈ 1.01 µM)	2 (≈ 4.04 µM)	2
O=C(c1cccc([N+](=O)[O-])c1)N1CCN(c2ccc(N3C[C@H](Cn4ccnn4)OC3=O)cc2F)CC1	0.25 (≈ 0.505 µM)	≥ 8	0.5 (≈ 1.01 µM)	≥ 8	0.5 (≈ 1.01 µM)	0.25 (≈ 0.505 µM)	0.25 (≈ 0.505 µM)	≥ 8	0.5 (≈ 1.01 µM)	0.25 (≈ 0.505 µM)	2 (≈ 4.04 µM)	2
Cc1ccccc1C(=O)N1CCN(c2ccc(N3C[C@H](Cn4ccnn4)OC3=O)cc2F)CC1	0.5 (≈ 1.08 µM)	≥ 8	0.5 (≈ 1.08 µM)	≥ 8	1 (≈ 2.15 µM)	0.5 (≈ 1.08 µM)	1 (≈ 2.15 µM)	≥ 8	1 (≈ 2.15 µM)	0.5 (≈ 1.08 µM)	2 (≈ 4.31 µM)	8
Cc1cccc(C(=O)N2CCN(c3ccc(N4C[C@H](Cn5ccnn5)OC4=O)cc3F)CC2)c1	0.25 (≈ 0.538 µM)	≥ 8	0.25 (≈ 0.538 µM)	≥ 8	0.5 (≈ 1.08 µM)	0.25 (≈ 0.538 µM)	1 (≈ 2.15 µM)	≥ 8	0.5 (≈ 1.08 µM)	0.25 (≈ 0.538 µM)	0.5 (≈ 1.08 µM)	8
Cc1ccc(C(=O)N2CCN(c3ccc(N4C[C@H](Cn5ccnn5)OC4=O)cc3F)CC2)cc1	0.5 (≈ 1.08 µM)	≥ 8	0.5 (≈ 1.08 µM)	≥ 8	1 (≈ 2.15 µM)	0.5 (≈ 1.08 µM)	2 (≈ 4.31 µM)	≥ 8	0.5 (≈ 1.08 µM)	0.5 (≈ 1.08 µM)	1 (≈ 2.15 µM)	8
COc1cccc(C(=O)N2CCN(c3ccc(N4C[C@H](Cn5ccnn5)OC4=O)cc3F)CC2)c1	0.25 (≈ 0.52 µM)	≥ 8	0.25 (≈ 0.52 µM)	≥ 8	0.5 (≈ 1.04 µM)	0.25 (≈ 0.52 µM)	0.25 (≈ 0.52 µM)	≥ 8	0.5 (≈ 1.04 µM)	0.25 (≈ 0.52 µM)	2 (≈ 4.16 µM)	4
COc1ccc(C(=O)N2CCN(c3ccc(N4C[C@H](Cn5ccnn5)OC4=O)cc3F)CC2)cc1	1 (≈ 2.08 µM)	≥ 8	0.5 (≈ 1.04 µM)	≥ 8	1 (≈ 2.08 µM)	1 (≈ 2.08 µM)	0.5 (≈ 1.04 µM)	≥ 8	1 (≈ 2.08 µM)	0.5 (≈ 1.04 µM)	2 (≈ 4.16 µM)	8
O=C(/C=C/c1ccccc1)N1CCN(c2ccc(N3C[C@H](Cn4ccnn4)OC3=O)cc2F)CC1	0.25 (≈ 0.525 µM)	≥ 8	0.25 (≈ 0.525 µM)	≥ 8	0.5 (≈ 1.05 µM)	0.25 (≈ 0.525 µM)	1 (≈ 2.1 µM)	≥ 8	0.25 (≈ 0.525 µM)	0.25 (≈ 0.525 µM)	0.5 (≈ 1.05 µM)	> 8
O=C(c1ccc([N+](=O)[O-])cc1)N1CCN(c2ccc(N3C[C@H](Cn4ccnn4)OC3=O)cc2F)CC1	1 (≈ 2.02 µM)	≥ 8	1 (≈ 2.02 µM)	≥ 8	2 (≈ 4.04 µM)	2 (≈ 4.04 µM)	1 (≈ 2.02 µM)	≥ 8	2 (≈ 4.04 µM)	1 (≈ 2.02 µM)	2 (≈ 4.04 µM)	4
COc1ccccc1C(=O)N1CCN(c2ccc(N3C[C@H](Cn4ccnn4)OC3=O)cc2F)CC1	0.25 (≈ 0.52 µM)	≥ 8	0.25 (≈ 0.52 µM)	≥ 8	1 (≈ 2.08 µM)	0.5 (≈ 1.04 µM)	1 (≈ 2.08 µM)	≥ 8	1 (≈ 2.08 µM)	1 (≈ 2.08 µM)	1 (≈ 2.08 µM)	4
O=C(/C=C/c1ccccc1Cl)N1CCN(c2ccc(N3C[C@H](Cn4ccnn4)OC3=O)cc2F)CC1	0.25 (≈ 0.489 µM)	≥ 8	0.25 (≈ 0.489 µM)	≥ 8	0.5 (≈ 0.979 µM)	0.25 (≈ 0.489 µM)	4 (≈ 7.83 µM)	≥ 8	0.25 (≈ 0.489 µM)	0.25 (≈ 0.489 µM)	0.5 (≈ 0.979 µM)	> 8
O=C(c1ccco1)N1CCN(c2ccc(N3C[C@H](Cn4ccnn4)OC3=O)cc2F)CC1	0.25 (≈ 0.568 µM)	≥ 8	0.25 (≈ 0.568 µM)	≥ 8	0.5 (≈ 1.14 µM)	0.5 (≈ 1.14 µM)	0.25 (≈ 0.568 µM)	≥ 8	0.5 (≈ 1.14 µM)	0.5 (≈ 1.14 µM)	1 (≈ 2.27 µM)	4
CC(=O)NC[C@H]1CN(c2ccc(N3CCOCC3)c(F)c2)C(=O)O1 [LINEZOLID]	1 (≈ 2.96 µM)	≥ 8	0.25 (≈ 0.741 µM)	≥ 8	0.5 (≈ 1.48 µM)	1 (≈ 2.96 µM)	–	≥ 8	2 (≈ 5.93 µM)	0.5 (≈ 1.48 µM)	–	–
CN[C@H](CC(C)C)C(=O)N[C@H]1C(=O)N[C@@H](CC(N)=O)C(=O)N[C@H]2C(=O)N[C@H]3C(=O)N[C@H](C(=O)N[C@H](C(=O)O)c4cc(O)cc(O)c4-c4cc3ccc4O)[C@H](O)c3ccc(c(Cl)c3)Oc3cc2cc(c3O[C@@H]2O[C@H](CO)[C@@H](O)[C@H](O)[C@H]2O[C@H]2C[C@](C)(N)[C@H](O)[C@H](C)O2)Oc2ccc(cc2Cl)[C@H]1O [VANCOMYCIN]	1 (≈ 0.69 µM)	≥ 8	1 (≈ 0.69 µM)	≥ 8	0.25 (≈ 0.173 µM)	–	0.5 (≈ 0.345 µM)	≥ 8	> 64	–	–	–
